Tests used:
[1] = biological target: T1, Receptor-type tyrosine-protein phosphatase C (Homo sapiens, UniProt P08575); assay: Inhibition of recombinant CD45 (unknown origin) using pNPP as substrate by spectrophotometric method
T1 sequence (P08575 whole entry): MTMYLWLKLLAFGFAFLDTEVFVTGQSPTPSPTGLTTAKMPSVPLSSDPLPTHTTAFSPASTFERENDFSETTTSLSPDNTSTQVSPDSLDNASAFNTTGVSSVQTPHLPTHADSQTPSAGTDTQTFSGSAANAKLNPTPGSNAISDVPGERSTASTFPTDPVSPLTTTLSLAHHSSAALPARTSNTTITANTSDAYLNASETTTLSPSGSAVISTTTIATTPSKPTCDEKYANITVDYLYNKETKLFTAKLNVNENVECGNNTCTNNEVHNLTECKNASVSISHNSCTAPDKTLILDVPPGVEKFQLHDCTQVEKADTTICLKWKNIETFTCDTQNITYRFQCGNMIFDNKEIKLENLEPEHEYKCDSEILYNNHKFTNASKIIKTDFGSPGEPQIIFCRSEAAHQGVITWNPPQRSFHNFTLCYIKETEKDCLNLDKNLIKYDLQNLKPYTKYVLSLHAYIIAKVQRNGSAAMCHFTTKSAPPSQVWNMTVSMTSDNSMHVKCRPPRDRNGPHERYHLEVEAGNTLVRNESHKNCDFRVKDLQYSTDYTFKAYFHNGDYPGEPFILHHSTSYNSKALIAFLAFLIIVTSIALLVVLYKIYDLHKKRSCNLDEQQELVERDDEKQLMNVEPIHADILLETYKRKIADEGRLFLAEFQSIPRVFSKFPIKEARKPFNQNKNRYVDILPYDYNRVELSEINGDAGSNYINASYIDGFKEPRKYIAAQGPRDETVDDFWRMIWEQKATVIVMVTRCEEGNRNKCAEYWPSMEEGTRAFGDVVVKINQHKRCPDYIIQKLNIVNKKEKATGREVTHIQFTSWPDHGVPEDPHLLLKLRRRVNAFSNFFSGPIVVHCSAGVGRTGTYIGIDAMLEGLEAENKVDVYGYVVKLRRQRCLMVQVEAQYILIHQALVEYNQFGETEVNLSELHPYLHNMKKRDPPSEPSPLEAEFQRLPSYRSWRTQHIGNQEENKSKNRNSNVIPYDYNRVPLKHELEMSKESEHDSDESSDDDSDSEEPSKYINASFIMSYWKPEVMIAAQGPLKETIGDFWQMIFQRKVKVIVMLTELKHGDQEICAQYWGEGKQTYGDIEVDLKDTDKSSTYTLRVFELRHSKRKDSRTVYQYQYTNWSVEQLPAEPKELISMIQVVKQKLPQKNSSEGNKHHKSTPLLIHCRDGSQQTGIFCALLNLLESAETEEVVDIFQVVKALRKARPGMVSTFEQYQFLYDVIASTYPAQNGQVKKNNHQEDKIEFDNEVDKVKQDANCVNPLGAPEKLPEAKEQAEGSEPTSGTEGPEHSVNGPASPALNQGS
Outline: (§1)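 Recombinant PTP prepared in-house, assayed with pNPP substrate in 50 mM 3,3-dimethylglutarate buffer pH 7.0 containing 1 mM EDTA and 150 mM NaCl at 25 °C, in 96-well format. p-Nitrophenol product was quantified by absorbance at 405 nm. Non-enzymatic pNPP hydrolysis was corrected using a no-enzyme control.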

[2] = biological target: T2, Tyrosine-protein phosphatase non-receptor type 1 (Homo sapiens, UniProt P18031); assay: Inhibition of recombinant PTP1B (unknown origin) using pNPP as substrate by spectrophotometric method; outline: as §1
T2 sequence (P18031 whole entry): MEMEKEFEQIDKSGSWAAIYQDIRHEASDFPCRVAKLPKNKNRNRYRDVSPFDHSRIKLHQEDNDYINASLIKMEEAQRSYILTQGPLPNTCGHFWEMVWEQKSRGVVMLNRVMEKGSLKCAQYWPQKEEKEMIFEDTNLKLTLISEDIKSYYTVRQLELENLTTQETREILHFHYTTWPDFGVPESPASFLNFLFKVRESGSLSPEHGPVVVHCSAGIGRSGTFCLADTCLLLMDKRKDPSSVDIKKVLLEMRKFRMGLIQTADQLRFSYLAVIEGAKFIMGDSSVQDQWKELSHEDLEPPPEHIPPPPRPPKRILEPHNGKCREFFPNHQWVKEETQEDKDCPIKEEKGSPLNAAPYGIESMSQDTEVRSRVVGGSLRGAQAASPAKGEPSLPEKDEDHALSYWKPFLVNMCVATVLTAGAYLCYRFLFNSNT

[3] = biological target: Tyrosine-protein phosphatase non-receptor type 13 (Homo sapiens, UniProt Q12923); assay: Inhibition of recombinant FAP1 (unknown origin) using pNPP as substrate by spectrophotometric method; outline: as §1
[4] = Inhibition of recombinant Mycobacterium tuberculosis PTPB using pNPP as substrate by spectrophotometric method
Outline: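 Recombinant enzyme made in-house. Substrate pNPP in 50 mM 3,3-dimethylglutarate buffer, pH 7.0, with 1 mM EDTA and 150 mM NaCl, at 25 °C, screened in 96-well format. p-Nitrophenol product read at 405 nm. Non-enzymatic pNPP hydrolysis was corrected using a control without enzyme.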

[5] = biological target: T3, Tyrosine-protein phosphatase non-receptor type 22 (Homo sapiens, UniProt Q9Y2R2); assay: Inhibition of recombinant LYP (unknown origin) using pNPP as substrate by spectrophotometric method; outline: as §1
T3 sequence (Q9Y2R2 whole entry): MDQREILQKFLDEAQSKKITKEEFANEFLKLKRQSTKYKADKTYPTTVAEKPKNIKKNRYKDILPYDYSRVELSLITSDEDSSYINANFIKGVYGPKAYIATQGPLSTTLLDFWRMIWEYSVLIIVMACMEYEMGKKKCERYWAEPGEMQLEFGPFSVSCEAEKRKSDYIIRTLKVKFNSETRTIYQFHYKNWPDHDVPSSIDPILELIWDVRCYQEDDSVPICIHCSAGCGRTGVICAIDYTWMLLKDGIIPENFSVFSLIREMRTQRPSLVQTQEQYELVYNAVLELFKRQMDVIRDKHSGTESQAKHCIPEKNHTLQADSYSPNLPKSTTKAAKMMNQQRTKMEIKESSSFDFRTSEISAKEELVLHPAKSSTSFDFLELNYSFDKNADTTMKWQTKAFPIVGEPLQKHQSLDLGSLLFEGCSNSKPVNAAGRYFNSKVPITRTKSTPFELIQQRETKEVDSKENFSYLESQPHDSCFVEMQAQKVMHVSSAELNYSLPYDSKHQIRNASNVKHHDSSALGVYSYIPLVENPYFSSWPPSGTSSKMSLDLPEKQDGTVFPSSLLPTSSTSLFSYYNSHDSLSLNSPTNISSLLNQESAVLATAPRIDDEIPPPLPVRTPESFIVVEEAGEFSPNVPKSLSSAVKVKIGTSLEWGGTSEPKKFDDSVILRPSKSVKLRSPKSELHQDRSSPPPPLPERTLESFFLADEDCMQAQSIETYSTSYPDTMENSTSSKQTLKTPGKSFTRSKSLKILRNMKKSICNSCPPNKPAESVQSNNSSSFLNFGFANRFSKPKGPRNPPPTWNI

[6] = biological target: T4, Tyrosine-protein phosphatase non-receptor type 11 (Homo sapiens, UniProt Q06124); assay: Inhibition of recombinant SHP2 (unknown origin) using pNPP as substrate by spectrophotometric method; outline: as §1
T4 sequence (Q06124 whole entry): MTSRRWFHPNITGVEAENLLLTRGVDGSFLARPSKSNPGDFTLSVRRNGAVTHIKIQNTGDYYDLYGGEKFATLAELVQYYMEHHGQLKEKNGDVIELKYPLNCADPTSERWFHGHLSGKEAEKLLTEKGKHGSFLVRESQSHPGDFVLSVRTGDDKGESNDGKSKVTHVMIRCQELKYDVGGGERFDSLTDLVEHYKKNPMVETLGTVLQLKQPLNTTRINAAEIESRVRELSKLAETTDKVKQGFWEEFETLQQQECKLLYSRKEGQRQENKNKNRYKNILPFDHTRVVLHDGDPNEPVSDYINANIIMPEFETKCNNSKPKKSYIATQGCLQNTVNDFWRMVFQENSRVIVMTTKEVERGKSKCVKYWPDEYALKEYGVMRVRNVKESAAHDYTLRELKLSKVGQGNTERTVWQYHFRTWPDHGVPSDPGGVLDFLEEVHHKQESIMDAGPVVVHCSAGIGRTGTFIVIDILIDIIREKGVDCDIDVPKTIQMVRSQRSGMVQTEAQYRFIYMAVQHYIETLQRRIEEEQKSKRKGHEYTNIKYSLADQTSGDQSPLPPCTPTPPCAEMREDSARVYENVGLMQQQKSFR

Sequence of Tyrosine-protein phosphatase non-receptor type 13 (Q12923 whole entry): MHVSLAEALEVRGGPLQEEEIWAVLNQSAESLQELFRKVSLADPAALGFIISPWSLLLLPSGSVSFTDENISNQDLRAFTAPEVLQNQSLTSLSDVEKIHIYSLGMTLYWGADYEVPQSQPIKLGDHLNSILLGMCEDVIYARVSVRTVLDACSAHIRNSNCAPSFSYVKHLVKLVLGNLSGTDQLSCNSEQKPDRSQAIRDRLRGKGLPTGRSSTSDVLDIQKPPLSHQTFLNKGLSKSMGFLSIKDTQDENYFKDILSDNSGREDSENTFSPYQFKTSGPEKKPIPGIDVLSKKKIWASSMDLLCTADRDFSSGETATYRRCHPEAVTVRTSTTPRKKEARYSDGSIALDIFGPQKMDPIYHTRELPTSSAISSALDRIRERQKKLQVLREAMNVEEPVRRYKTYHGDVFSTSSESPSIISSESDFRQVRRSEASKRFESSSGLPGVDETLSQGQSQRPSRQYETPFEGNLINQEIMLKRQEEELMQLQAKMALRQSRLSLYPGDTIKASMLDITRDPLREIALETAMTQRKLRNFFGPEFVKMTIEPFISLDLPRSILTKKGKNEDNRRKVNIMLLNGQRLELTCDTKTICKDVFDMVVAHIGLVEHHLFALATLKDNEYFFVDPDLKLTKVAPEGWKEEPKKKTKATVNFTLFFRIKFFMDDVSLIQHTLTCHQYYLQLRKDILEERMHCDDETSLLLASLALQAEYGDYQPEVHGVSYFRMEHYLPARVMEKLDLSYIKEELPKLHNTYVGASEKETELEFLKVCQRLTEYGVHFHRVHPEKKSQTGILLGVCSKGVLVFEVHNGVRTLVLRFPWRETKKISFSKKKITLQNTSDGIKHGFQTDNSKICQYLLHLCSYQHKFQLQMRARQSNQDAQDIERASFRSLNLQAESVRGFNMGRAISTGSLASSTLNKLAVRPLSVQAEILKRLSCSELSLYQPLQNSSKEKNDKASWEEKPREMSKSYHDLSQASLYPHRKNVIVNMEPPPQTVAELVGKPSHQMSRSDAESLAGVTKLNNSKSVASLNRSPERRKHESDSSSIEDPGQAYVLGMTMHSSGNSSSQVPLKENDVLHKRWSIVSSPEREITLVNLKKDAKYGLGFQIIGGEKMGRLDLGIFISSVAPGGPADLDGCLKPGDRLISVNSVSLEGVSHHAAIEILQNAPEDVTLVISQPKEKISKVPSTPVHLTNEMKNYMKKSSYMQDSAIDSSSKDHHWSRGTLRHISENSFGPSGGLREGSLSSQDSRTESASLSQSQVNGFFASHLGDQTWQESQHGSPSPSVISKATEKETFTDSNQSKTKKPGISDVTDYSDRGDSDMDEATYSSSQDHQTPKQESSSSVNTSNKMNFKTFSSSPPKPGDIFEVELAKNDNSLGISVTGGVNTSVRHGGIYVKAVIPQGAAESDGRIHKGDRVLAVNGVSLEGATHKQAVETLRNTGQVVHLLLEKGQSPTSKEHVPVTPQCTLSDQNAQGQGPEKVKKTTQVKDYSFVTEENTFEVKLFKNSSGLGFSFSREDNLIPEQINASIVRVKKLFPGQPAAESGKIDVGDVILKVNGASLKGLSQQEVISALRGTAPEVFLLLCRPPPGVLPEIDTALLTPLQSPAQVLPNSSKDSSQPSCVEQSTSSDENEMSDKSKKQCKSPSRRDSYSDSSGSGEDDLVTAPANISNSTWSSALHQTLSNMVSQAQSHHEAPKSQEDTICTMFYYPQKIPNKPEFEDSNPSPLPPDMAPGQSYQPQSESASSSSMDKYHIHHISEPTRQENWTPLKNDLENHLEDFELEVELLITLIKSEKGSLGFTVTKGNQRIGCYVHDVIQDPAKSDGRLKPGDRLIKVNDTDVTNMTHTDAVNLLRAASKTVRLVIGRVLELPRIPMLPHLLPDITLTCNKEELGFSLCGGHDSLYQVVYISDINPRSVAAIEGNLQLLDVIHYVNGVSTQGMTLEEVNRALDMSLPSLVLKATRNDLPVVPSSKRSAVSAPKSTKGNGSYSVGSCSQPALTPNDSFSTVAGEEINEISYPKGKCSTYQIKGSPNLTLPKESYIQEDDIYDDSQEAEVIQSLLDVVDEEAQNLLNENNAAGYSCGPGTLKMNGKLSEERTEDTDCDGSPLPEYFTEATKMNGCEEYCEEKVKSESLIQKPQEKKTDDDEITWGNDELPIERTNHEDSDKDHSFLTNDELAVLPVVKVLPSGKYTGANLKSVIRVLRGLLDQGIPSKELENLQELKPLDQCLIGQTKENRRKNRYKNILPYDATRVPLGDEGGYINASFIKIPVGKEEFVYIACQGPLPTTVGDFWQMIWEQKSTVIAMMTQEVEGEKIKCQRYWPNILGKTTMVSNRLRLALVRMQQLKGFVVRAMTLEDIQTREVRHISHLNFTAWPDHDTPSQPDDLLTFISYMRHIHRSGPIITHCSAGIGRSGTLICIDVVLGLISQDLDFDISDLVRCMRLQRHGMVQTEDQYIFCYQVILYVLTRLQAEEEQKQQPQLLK

SMILES	IC50 [1]	IC50 [2]	IC50 [3]	IC50 [4]	IC50 [5]	IC50 [6]
O=C(COc1ccc2cc(C(O)(C(F)(F)F)C(F)(F)F)c(O)cc2c1)NCc1ccccc1	> 20 µM	> 20 µM	> 20 µM	> 20 µM	> 20 µM	> 20 µM
O=C(COc1ccc2cc(C(O)(C(F)(F)F)C(F)(F)F)c(O)cc2c1)NCCc1ccc(Cl)cc1Cl	5.2 µM	12.6 µM	4.3 µM	5.1 µM	6.9 µM	6.7 µM
O=C(COc1ccc2cc(C(O)(C(F)(F)F)C(F)(F)F)c(O)cc2c1)NC12CC3CC(CC(C3)C1)C2	7.6 µM	14.7 µM	7.4 µM	> 20 µM	10.1 µM	9 µM
O=C(COc1ccc2cc(C(O)(C(F)(F)F)C(F)(F)F)c(O)cc2c1)Nc1ccc(N2CCOCC2)cc1	> 20 µM	> 20 µM	> 20 µM	> 20 µM	> 20 µM	> 20 µM
O=C(COc1ccc2cc(C(O)(C(F)(F)F)C(F)(F)F)c(O)cc2c1)N1c2ccccc2Sc2ccccc21	2.8 µM	6.6 µM	2.2 µM	2.9 µM	3.4 µM	3.2 µM
O=C(COc1ccc2cc(C(O)(C(F)(F)F)C(F)(F)F)c(O)cc2c1)NCc1ccc(F)cc1	> 20 µM	> 20 µM	> 20 µM	> 20 µM	> 20 µM	> 20 µM
O=C(COc1ccc2cc(C(O)(C(F)(F)F)C(F)(F)F)c(O)cc2c1)Nc1ccc(-c2ccccc2)cc1	3.4 µM	> 20 µM	2.8 µM	4.8 µM	> 20 µM	3.5 µM
OC(c1ccccc1)(C(F)(F)F)C(F)(F)F	> 500 µM	> 500 µM	> 500 µM	> 500 µM	> 500 µM	> 500 µM
O=C(COc1ccc2cc(C(O)(C(F)(F)F)C(F)(F)F)c(O)cc2c1)N(c1ccccc1)c1ccccc1	14.9 µM	> 20 µM	12.4 µM	> 20 µM	20.6 µM	19.5 µM
CC(C)c1ccc(NC(=O)COc2ccc3cc(C(O)(C(F)(F)F)C(F)(F)F)c(O)cc3c2)cc1	7.8 µM	17.2 µM	6.5 µM	7.3 µM	8.8 µM	8.5 µM
CCCNC(=O)COc1ccc2cc(C(O)(C(F)(F)F)C(F)(F)F)c(O)cc2c1	> 20 µM	> 20 µM	> 20 µM	> 20 µM	> 20 µM	> 20 µM
Oc1ccc(-c2ccccc2)cc1C(O)(C(F)(F)F)C(F)(F)F	> 500 µM	> 500 µM	> 500 µM	351 µM	> 500 µM	392 µM
Oc1c(C(O)(C(F)(F)F)C(F)(F)F)ccc2ccccc12	> 500 µM	> 500 µM	> 500 µM	> 500 µM	> 500 µM	> 500 µM
O=C(COc1ccc2cc(C(O)(C(F)(F)F)C(F)(F)F)c(O)cc2c1)NC1c2ccccc2-c2ccccc21	6.6 µM	13.8 µM	5.6 µM	9.4 µM	7.5 µM	6.9 µM
Oc1cc(-c2ccccc2)ccc1C(O)(C(F)(F)F)C(F)(F)F	> 500 µM	> 500 µM	> 500 µM	> 500 µM	> 500 µM	> 500 µM
COc1ccc(CNC(=O)COc2ccc3cc(C(O)(C(F)(F)F)C(F)(F)F)c(O)cc3c2)cc1OC	> 20 µM	> 20 µM	> 20 µM	18.1 µM	> 20 µM	> 20 µM
Oc1cc2ccccc2cc1C(O)(C(F)(F)F)C(F)(F)F	112 µM	260 µM	128 µM	106 µM	134 µM	115 µM
CCN(CC)C(=O)COc1ccc2cc(C(O)(C(F)(F)F)C(F)(F)F)c(O)cc2c1	> 20 µM	> 20 µM	> 20 µM	> 20 µM	> 20 µM	> 20 µM
O=C(COc1ccc2cc(C(O)(C(F)(F)F)C(F)(F)F)c(O)cc2c1)Nc1ccccc1	> 20 µM		> 20 µM	14.4 µM	> 20 µM	19 µM

Reference: ChEMBL document CHEMBL3861950, “Design, synthesis and evaluation of novel 19F magnetic resonance sensitive protein tyrosine phosphatase inhibitors” (Medchemcomm, 2016)
